Source: PubChem
procasp7 counter: counter-screen: procaspase-7 (human) activation; recombinant procaspase-7, Ac-DEVD-pNA absorbance 405 nm; D23A/D198A/D206A triple mutant, cannot self-cleave; scale: DMSO 0, 5 µM enzyme 100; activation, % at 8.5 µM; 330,000 tested, 0.093% active;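 active means percent activation above the screen-wide mean plus 3 SD, cut at about 25% in these data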
Target sequence (P55210 whole entry D23A/D198A/D206A): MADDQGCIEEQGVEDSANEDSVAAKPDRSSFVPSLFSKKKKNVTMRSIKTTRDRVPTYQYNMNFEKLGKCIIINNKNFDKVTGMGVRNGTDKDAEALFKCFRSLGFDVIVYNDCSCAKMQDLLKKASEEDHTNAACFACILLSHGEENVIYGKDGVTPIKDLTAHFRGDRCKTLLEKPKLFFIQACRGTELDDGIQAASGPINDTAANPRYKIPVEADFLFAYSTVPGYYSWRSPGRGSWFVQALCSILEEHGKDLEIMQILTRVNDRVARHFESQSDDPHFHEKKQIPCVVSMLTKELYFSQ
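Assay system: Uncleavable procaspase-7 mutant enzyme | Input: 2 µM procaspase-7 mutant as dispensed | Timing: 1 h compound preincubation, 2 h substrate cleavage, 25 °C | Repeats: One well per compound | Control set: DMSO wells as 0%, DMSO with 5 µM added PC-7 as 100% | Technique: Epi-absorbance of released pNA at 405 nm, two timepoints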
Neddylation inh: inhibitors of human cullin neddylation; 360,000 tested, 0.58% active; TR-FRET cullin neddylation, biochemical; AID 651699; P61081+Q13564; calls only at 25 µM; in the data active means inhibition above about 36%
IMP-1 inh: blocks Pseudomonas aeruginosa IMP-1 metallo-beta-lactamase. purified IMP-1, nitrocefin hydrolysis, epi-absorbance fluorescence. inhibition, % at 5.6 µM. 290,000 tested, 0.45% active. AID 1556;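 active means inhibition above the mean plus 3 SD of all compounds in the same screening run, cut at about 4.5% in these data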;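 further: 0% = IMP-1 with DMSO and 100% = DMSO wells lacking enzyme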
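Assay system: purified IMP-1; Quantity: IMP-1 0.2 nM before substrate addition; Medium: HEPES buffer pH 7.1 with ZnSO4 and Brij 35; Incubation: 15 min enzyme–compound preincubation, then 25 min nitrocefin reaction, 25 °C; Signal: fluorescence quenching readout, ex 480/em 530 nm; Controls: DMSO with and without IMP-1; Repeats: singlicate testing.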
PolyA inh: yeast polyadenylation inhibition; S. cerevisiae SKY197-pL101 polyadenylation reporter, beta-gal luminescence; efflux-impaired pdr1/pdr3 knockout yeast; score 100 = 6 SD above DMSO; activity score, % at 12 µM; 300,000 tested, 0.02% active; AID 1875;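 active means lowest replicate activity score at least 50, where 100 means six control SD above control mean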;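 further: yeast exposed to compound for 9 h at 30 °C; higher score means more reporter readthrough which indicates perturbed polyadenylation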
VIM-2 inhibitor: blocks Pseudomonas aeruginosa VIM-2 metallo-beta-lactamase; purified VIM-2, nitrocefin hydrolysis, epi-absorbance fluorescence; inhibition, % at 5.6 µM; 290,000 tested, 0.89% active;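 active means inhibition above the mean of all tested compounds plus 3 SD, cutoff set per screening run, cut at about 7.5% in these data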;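 further: red hydrolysis product quenches plate fluorescence so inhibitors raise well fluorescence; 0% = enzyme with DMSO and 100% = DMSO without enzyme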
procasp3 activ: activates human procaspase-3 | 330,000 tested, 0.11% active | activation, % at 8.5 µM | recombinant procaspase-3 D3A, Ac-DEVD-pNA absorbance 405 nm | P42574;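 active means activation above the mean of all tested compounds plus 3 SD, cut at about 21% in these data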;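 further: 0% = DMSO alone and 100% = DMSO wells spiked with extra 5 µM PC-3 D3A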
Target sequence (P42574 whole entry D9A/D28A/D175A): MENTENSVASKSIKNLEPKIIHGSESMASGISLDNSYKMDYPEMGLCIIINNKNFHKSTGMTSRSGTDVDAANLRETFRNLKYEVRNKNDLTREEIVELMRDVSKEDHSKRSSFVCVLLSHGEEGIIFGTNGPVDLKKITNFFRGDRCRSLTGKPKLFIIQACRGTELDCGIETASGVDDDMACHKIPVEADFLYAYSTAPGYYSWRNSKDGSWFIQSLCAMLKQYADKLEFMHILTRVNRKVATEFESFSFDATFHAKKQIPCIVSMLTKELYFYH
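Evaluation: percent activation relative to control range; Material: Procaspase-3 D3A mutant, all three cleavage aspartates alanine; Compound: single dose, 8.5 µM nominal compound, 0.8% DMSO; Replication: one well per compound; Signal: absorbance at 405 nm, 0 and 120 min; Schedule: 1 h preincubation plus 2 h reaction at 25 °C.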
Neddyl conf: confirmation of human cullin neddylation inhibitors; AID 652217; TR-FRET cullin neddylation biochemical assay; shares compounds with Neddylation inh; calls only at 25 µM; 1,800 tested, 13% active; in the data active means inhibition above about 40%;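 further: neddylation substrate is the cullin 1 ring ligase complex with SKP2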
Starred values were filed as active, the others as inactive; i = inactive; nt = no result given; + = active, no number. In the library only some 1.7% were active in any assay of this set; here they are far more common.

SMILES	procasp7 counter	Neddylation inh	IMP-1 inh	PolyA inh	VIM-2 inhibitor	procasp3 activ	Neddyl conf
COc1ccc(CCn2c(=N)c(C(=O)NCCN3CCOCC3)cc3c(=O)n4ccccc4nc32)cc1OC	3	i	1	16	8.2*	1	nt
Cc1cc(NS(=O)(=O)c2ccc(NS(=O)(=O)c3ccc(Br)cc3)cc2)no1	1	+	-1	-8	0	-4	+
COc1ccc2oc(C(=O)OC(C)C(=O)NCc3ccccc3)c(C)c2c1 (stereo unspecified)	1	+	nt	25	nt	4	i
COc1ncccc1-c1nnn(-c2ccc(Cl)nc2)n1	-7	+	-1	0	-3	12	i
NC(=O)c1ccc(NC(=O)CN2C(=O)NC3(CCCCCCC3)C2=O)cc1	12	i	nt	nt	nt	2	nt
CC1=NN(c2ccccc2)C(=O)/C1=C/c1ccc(-c2ccc(C)c(C(=O)O)c2)o1	-8	nt	nt	-25	nt	5	nt
O=C(CCNC(=O)c1ccco1)Nc1cccc(C(F)(F)F)c1	-6	i	-1	24	-1	4	nt
O=C(NCCOc1ccccc1)C1CCC(=O)N(CCCN2CCOCC2)C1 (stereo unspecified)	-3	i	-3	6	-2	5	nt
Cc1ccc(NC(=O)C2=C(C(=O)O)CCCC2)cc1F	8	i	7.9*	-3	1	0	nt
Cc1ccc(C)c2nc3sc(C(=O)N4CCCc5ccccc54)c(N)c3cc12	-7	i	-1	2	-3	-8	nt
COC(=O)C1C(O)=C(C=NCc2ccccc2)C(=O)CC1(C)C (stereo unspecified)	-5	i	-1	4	-2	3	nt
COCc1cc(C)nc(NC2CC(C)(C)NC(C)(C)C2)c1C#N	7	+	-1	-14	-1	-1	+
COc1ccc(N2CCc3c(C)nc4c(OC)cc(OC)cc4c32)c(OC)c1	-11	+	-4	-3	-3	3	i
O=C(O)c1ccccc1C(=O)NCc1cccnc1	-1	i	-1	1	-2	15	nt
Cc1cc(C)n(CC(O)Cn2c(C)c(C)c3ccccc32)n1 (stereo unspecified)	-2	i	2	0	-2	-6	nt
Cc1sc2nc(SCC(=O)NCc3ccco3)n(C)c(=O)c2c1C	-4	i	-2	2	1	3	nt
Cc1cc(C)c(C#N)c(N2CCOCC2)n1	-2	+	-3	-11	-4	-3	+
O=C1CSC(c2cccnc2)N1c1ccc(F)cc1 (stereo unspecified)	1	i	1	5	-2	11	nt
COc1cccc(C(=O)Nc2cccc(-c3ccc4nncn4n3)c2)c1OC	-2	i	-2	-1	-2	1	nt
CCC1=NN2C(=N)/C(=C/c3cc(C)n(Cc4ccccc4)c3C)C(=O)N=C2S1	-22	i	-1	10	-2	-40	nt
CN1CCC(=NNC(=O)CN(c2ccc(Oc3ccccc3)cc2)S(C)(=O)=O)CC1	1	i	-1	-11	-2	-2	nt
COC(=O)C1=C(C)Nc2nc3ccccc3n2C1c1cc(OC)c(OC)c(OC)c1 (stereo unspecified)	4	i	-1	13	-1	-19	nt
CC1(C)CC(NC(=O)COc2ccc(Br)cc2Cl)CC(C)(C)N1	9	i	-1	5	-3	1	nt
COc1ccc(OC)c(NC(=O)C2CCCN2C(=O)OCc2ccccc2)c1 (stereo unspecified)	-8	i	-1	4	-1	12	nt
CCCCN(CC)CCNC(=O)c1cn(-c2ccc(Cl)cc2)c(=O)c2ccccc12	8	i	-1	-12	0	-3	nt
SMILES	procasp7 counter	Neddylation inh	IMP-1 inh	PolyA inh	VIM-2 inhibitor	procasp3 activ	Neddyl conf
COc1ccc(S(=O)(=O)Nc2c(NC3CCCCC3)c3ccccc3oc2=O)cc1OC	0	+	-1	-2	-1	10	i
NC(=O)c1nsc(C(=O)N(CCc2ccccc2)C(C(=O)NC2CCCC2)c2ccco2)c1N (stereo unspecified)	-92	+	-4	4	-4	-125	i
CCN1CCN(c2nc(-c3ccccc3Cl)nc3ccccc23)CC1	12	i	-2	-8	-3	3	nt
COC(=O)Cn1c(CCC(=O)O)ccc1-c1ccccc1	2	+	2	-6	-1	9	i
O=C(O)c1ccccc1N1C(=O)c2cccc3cccc(c23)C1=O	5	i	-3	1	-2	4	nt
CCOC(=O)/C(=C/C=C1\Sc2ccccc2N1CC)C(C)=O	-20	i	4	-20	5	-19	nt
CSc1nnc(-c2ccc(NC(N)=S)cc2)o1	6	i	4.6*	-2	1	3	nt
Cc1cc2[nH]c3ccccc3c2c(C)n1	9	+	-2	17	-2	-5	i
Cc1cc(=O)oc2ccc(OC(C)C(=O)O)cc12 (stereo unspecified)	-1	+	-2	27	-2	6	i
O=C(N/N=C/c1ccc2cccnc2c1)c1nc2ccccc2c(=O)[nH]1	3	+	-3	-14	-4	1	i
COc1ccc(/C=C/C(=O)NC(=S)NNC(=O)c2cc(OC)c(OC)c(OC)c2)cc1	-2	+	0	-18	-3	3	i
COc1ccc(C(=O)Nc2ccc(NC(=O)c3cccs3)cc2)cc1Cl	8	+	-2	16	-2	10	i
CC(=O)Nc1ccc2nc(-c3ccccc3)cn2c1	1	+	0	2	-2	-5	i
COc1ccc(C(CNC(=O)c2oc3ccc(Br)cc3c2C)N2CCCCC2)cc1 (stereo unspecified)	-1	i	-4	-6	-2	9	nt
O=C(O)c1cc(NCc2ccc3c(c2)OCO3)ccc1N1CCOCC1	6	+	1	-6	3	5	i
O=C1C2CC3N1CCC31c3ccccc3-n3c1c2ccc3=O (stereo unspecified)	nt	+	nt	nt	nt	nt	+
CCOC(=O)c1[nH]c(=S)n(Cc2ccccc2)c1C(=O)OCC	nt	i	nt	nt	nt	nt	nt
Cc1c(OC(C)C(=O)NCC2CCC(C(=O)O)CC2)ccc2c3c(c(=O)oc12)CCCC3 (stereo unspecified)	12	+	-4	-5	-2	1	i
Cn1ncc2cc3c(Nc4ccc(Cl)cc4)cccc3nc21	nt	+	nt	nt	nt	nt	+
COCCCNC(=O)C(C)N1c2cccc3cccc(c23)S1(=O)=O (stereo unspecified)	nt	+	-3	4	-2	nt	i
CN1C(=O)c2cccc3c(N(C)C)ccc(c23)C1=O	-9	i	1	-37	9.8*	-6	nt
